Results on eight compounds are retold here after ChEMBL document CHEMBL1124255, “7-substituted 5-amino-1-cyclopropyl-6,8-difluoro-1,4-dihydro-4-oxo-3- quinolinecarboxylic acids: synthesis and biological activity of a new class of quinolone antibacterials” (J Med Chem, 1988).

The test system of assay [1] is Staphylococcus aureus. Briefly: Antibacterial activity against Staphylococcus aureus H-228. In kind it is functional. In a few lines: (§1)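 Minimum inhibitory concentration measured by standard microtitration, run as part of a panel of 11 bacterial organisms.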
The test system of assay [2] is Escherichia coli. Briefly: Median protective dose against Escherichia coli, determined in acute, lethal systemic infection in female charles river CD-1 mice (po). In kind it is functional. On the set-up: PD50: unit not given here. As to conditions: for ED50: Escherichia coli, po, read-out: PD50. In a few lines: (§2)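 Female Charles River CD-1 mice (18-22 g) were challenged intraperitoneally with about 100 median lethal doses in 0.5 mL 5% hog gastric mucin. Single compound doses in a twofold rising series were given in 0.5 mL at the time of challenge: sc as aqueous solution, po by gavage in 5% gum acacia. Groups of eight mice were used per dose. PD50 was estimated from survival percentages by log probit.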

For assay [3], the system named is Providencia rettgeri. Briefly: Antibacterial activity against Providencia rettgeri M1771. In kind it is functional. The essentials:
as §1

Assay [4] deals with Streptococcus pneumoniae. Briefly: Antibacterial activity against Streptococcus pneumoniae SV-1. In kind it is functional. The essentials:
as §1

Assay [5] concerns Enterobacter cloacae. Briefly: Antibacterial activity against Enterobacter cloacae MA2646. In kind it is functional.
Assay [6] relates to Pseudomonas aeruginosa. The experiment in a line: Antibacterial activity against Pseudomonas aeruginosa UI-18. In kind it is functional. In a few lines: as §1
For assay [7], the system named is Escherichia coli. The experiment in a line: Antibacterial activity against Escherichia coli Vogel. In kind it is functional. The essentials:
as §1

The target in assay [8] is DNA gyrase (Escherichia coli, UniProt P0AES4+P0AES6). The experiment in a line: 50% inhibitory concentration against DNA-gyrase. The class given is protein-complex assay.
Assay [9] relates to Klebsiella pneumoniae. Briefly: Antibacterial activity against Klebsiella pneumoniae MGH-2. The class given is functional. In a few lines: as §1
For assay [10], the system named is Staphylococcus aureus. Briefly: Antibacterial activity against Staphylococcus aureus UC76. In kind it is functional. The essentials: as §1
The test system of assay [11] is Streptococcus pyogenes. The experiment in a line: Antibacterial activity against Streptococcus pyogenes C203. The class given is functional. In a few lines:
as §1

Assay [12] has as its system Enterococcus faecalis. Briefly: Antibacterial activity against Streptococcus faecalis MGH-2. In kind it is functional. The essentials:
as §1

Assay [13] deals with Escherichia coli. The experiment in a line: Median protective dose against Escherichia coli, determined in acute, lethal systemic infection in female charles river CD-1 mice (sc). In kind it is functional. Conditions: read-out: PD50. In a few lines:
as §2

Assay [14] relates to Escherichia coli. Briefly: Antibacterial activity against Escherichia coli H560. In kind it is functional. The essentials:
as §1

In brackets after ≈: the same amount, converted by molar mass.

On to `Nc1c(F)c(N2CCNCC2)c(F)c2c1c(=O)c(C(=O)O)cn2C1CC1`, for which the MIC in [1] stood at 0.05 µg/mL (≈ 0.137 µM); in assay [3] it was 0.05 µg/mL (≈ 0.137 µM); in assay [4], 0.05 µg/mL (≈ 0.137 µM); in [5], 0.013 µg/mL (≈ 0.0357 µM); in [6], 0.025 µg/mL (≈ 0.0686 µM); in [7], 0.013 µg/mL (≈ 0.0357 µM). The MIC in assay [9] worked out at 0.025 µg/mL (≈ 0.0686 µM); in [10] it was 0.013 µg/mL (≈ 0.0357 µM); in [11], 0.2 µg/mL (≈ 0.549 µM); in assay [12] it was 0.05 µg/mL (≈ 0.137 µM); in assay [14], 0.003 µg/mL (≈ 0.00823 µM). Further, the ED50 in assay [2] came to 0.8 mg/kg; in [13] it was 0.2 mg/kg. Further, the IC50 in assay [8] is 7.68 µM.
In the case of `CCNCC1CCN(c2c(F)cc3c(=O)c(C(=O)O)cn(C4CC4)c3c2F)C1` (configuration not stated) [PD-117558], the MIC came to 0.05 µg/mL (≈ 0.128 µM) in assay [1]; 0.2 µg/mL (≈ 0.511 µM) in assay [3]; 0.025 µg/mL (≈ 0.0639 µM) in assay [4]; 0.2 µg/mL (≈ 0.511 µM) in assay [5]; 0.4 µg/mL (≈ 1.02 µM) in assay [6]; 0.05 µg/mL (≈ 0.128 µM) in assay [7]. Further, the MIC in assay [9] was 0.1 µg/mL (≈ 0.255 µM); in assay [10] it was 0.006 µg/mL (≈ 0.0153 µM); in [11], 0.025 µg/mL (≈ 0.0639 µM); in [12], 0.025 µg/mL (≈ 0.0639 µM); in assay [14], 0.025 µg/mL (≈ 0.0639 µM). The ED50 in assay [2] was 4.2 mg/kg; in assay [13], 1 mg/kg. In addition, the IC50 in [8] was 3.58 µM.
On to `CCNCC1CCN(c2c(F)c(N)c3c(=O)c(C(=O)O)cn(C4CC4)c3c2F)C1` (configuration not stated), for which the MIC in assay [1] turned out to be 0.013 µg/mL (≈ 0.032 µM); in [3] it was 0.05 µg/mL (≈ 0.123 µM); in assay [4], 0.003 µg/mL (≈ 0.00738 µM); in [5] it was 0.05 µg/mL (≈ 0.123 µM); in [6], 0.4 µg/mL (≈ 0.984 µM); in assay [7] it was 0.05 µg/mL (≈ 0.123 µM). In addition, the MIC in assay [9] turned out to be 0.05 µg/mL (≈ 0.123 µM); in [10], 0.003 µg/mL (≈ 0.00738 µM); in assay [11] it was 0.013 µg/mL (≈ 0.032 µM); in assay [12] it was 0.025 µg/mL (≈ 0.0615 µM); in assay [14], 0.013 µg/mL (≈ 0.032 µM). The compound further came in with a PD50 in [2] of 16. The same compound showed an IC50 in assay [8] of 6.64 µM. In addition, the ED50 in [13] came to 2.4 mg/kg.
Take `CCNCC1CCN(c2c(F)c(NC(C)=O)c3c(=O)c(C(=O)O)cn(C4CC4)c3c2F)C1` (configuration not stated): the MIC in assay [1] was 12.5 µg/mL (≈ 27.9 µM); in [3] it was more than 25 µg/mL; in [4], 6.3 µg/mL (≈ 14 µM); in [5] it was more than 25 µg/mL; in assay [6] it was more than 25 µg/mL; in [7], more than 25 µg/mL. Besides, the minimal inhibitory concentration (MIC) in assay [9] is more than 25 µg/mL; in assay [10] it was 3.1 µg/mL (≈ 6.91 µM); in assay [11], 12.5 µg/mL (≈ 27.9 µM); in assay [12] it was 12.5 µg/mL (≈ 27.9 µM); in assay [14], 12.5 µg/mL (≈ 27.9 µM). The compound also displayed an IC50 in assay [8] of more than 223 µM.
For `CN1CCN(c2c(F)c(N)c3c(=O)c(C(=O)O)cn(C4CC4)c3c2F)CC1`, the MIC in [1] came to 0.05 µg/mL (≈ 0.132 µM); in [3], 0.05 µg/mL (≈ 0.132 µM); in [4] it was 0.2 µg/mL (≈ 0.529 µM); in assay [5] it was 0.013 µg/mL (≈ 0.0344 µM); in [6] it was 0.1 µg/mL (≈ 0.264 µM); in assay [7], 0.013 µg/mL (≈ 0.0344 µM). Besides, the MIC in [9] came to 0.013 µg/mL (≈ 0.0344 µM); in [10], 0.025 µg/mL (≈ 0.0661 µM); in assay [11], 0.4 µg/mL (≈ 1.06 µM); in assay [12], 0.1 µg/mL (≈ 0.264 µM); in assay [14], 0.003 µg/mL (≈ 0.00793 µM). Also, the ED50 in [2] worked out at 2.2 mg/kg; in assay [13], 1.1 mg/kg. In [8], this compound showed an IC50 of 7.4 µM.
On to `O=C(O)c1cn(C2CC2)c2cc(N3CCNCC3)c(F)cc2c1=O` [CIPROFLOXACIN], for which the MIC in [1] was determined as 3.1 µg/mL (≈ 9.36 µM); in [3], 0.1 µg/mL (≈ 0.302 µM); in assay [4], 1.6 µg/mL (≈ 4.83 µM); in assay [6], 0.4 µg/mL (≈ 1.21 µM); in assay [9], 0.1 µg/mL (≈ 0.302 µM); in [10], 0.2 µg/mL (≈ 0.604 µM). The MIC in assay [11] stood at 0.8 µg/mL (≈ 2.41 µM); in assay [12], 0.8 µg/mL (≈ 2.41 µM); in assay [14], 0.025 µg/mL (≈ 0.0754 µM). For the same compound, the ED50 was 1.2 mg/kg in [2] and 0.3 mg/kg in assay [13].
Consider `CC1COc2c(N3CCN(C)CC3)c(F)c(N)c3c(=O)c(C(=O)O)cn1c23` (configuration not stated), for which the MIC in [1] was 0.8 µg/mL (≈ 2.13 µM); in [3], 1.6 µg/mL (≈ 4.25 µM); in [4] it was 3.1 µg/mL (≈ 8.24 µM); in assay [5], 0.8 µg/mL (≈ 2.13 µM); in assay [6], 0.8 µg/mL (≈ 2.13 µM); in assay [7], 0.2 µg/mL (≈ 0.531 µM). The MIC was 0.4 µg/mL (≈ 1.06 µM) in [9]; 0.2 µg/mL (≈ 0.531 µM) in assay [10]; 3.1 µg/mL (≈ 8.24 µM) in assay [11]; 1.6 µg/mL (≈ 4.25 µM) in [12]; 0.1 µg/mL (≈ 0.266 µM) in assay [14]. Moreover, the ED50 worked out at 7.5 mg/kg in [2] and 4.6 mg/kg in assay [13]. This compound gave an IC50 in assay [8] of 69.1 µM.
Consider `NCC1CCN(c2c(F)c(N)c3c(=O)c(C(=O)O)cn(C4CC4)c3c2F)C1` (configuration not stated), for which the MIC in assay [1] was determined as 0.006 µg/mL (≈ 0.0159 µM); in assay [3] it was 0.05 µg/mL (≈ 0.132 µM); in [4], 0.003 µg/mL (≈ 0.00793 µM); in assay [5], 0.025 µg/mL (≈ 0.0661 µM); in assay [6], 0.1 µg/mL (≈ 0.264 µM); in assay [7], 0.013 µg/mL (≈ 0.0344 µM). Also, the MIC in [9] was 0.025 µg/mL (≈ 0.0661 µM); in [10], 0.003 µg/mL (≈ 0.00793 µM); in [11] it was 0.003 µg/mL (≈ 0.00793 µM); in assay [12] it was 0.013 µg/mL (≈ 0.0344 µM); in assay [14], 0.003 µg/mL (≈ 0.00793 µM). The ED50 in [2] is 12 mg/kg; in assay [13] it was 0.8 mg/kg. The compound also showed an IC50 in assay [8] of 7.66 µM.
